# From ChEMBL document CHEMBL1151800, “Synthesis, biological evaluation and SAR study of novel pyrazole analogues as inhibitors of Mycobacterium tuberculosis” (2008)
# System: Mycobacterium tuberculosis
# Experiment: Antimycobacterial activity against Mycobacterium tuberculosis H37Rv ATCC 27294 after 21 to 28 days by twofold agar dilution method
# Assay type: functional
# In short: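 Twofold agar dilution on Middlebrook 7H11 agar with 10% OADC enrichment, compounds at […]. Each well received 10 μL of H37Rv suspension at 1.5 x 10⁵ cfu/mL grown in 7H9 broth with 10% ADC, giving a final inoculum of 1.5 x 10³ per well. Incubated 21–28 days. MIC read as lowest concentration completely inhibiting visible growth.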
row,Structure (SMILES),MIC
1,CC(C)c1[nH]n(-c2ccc(Cl)cc2)c(=O)c1C(=O)c1ccc(Cl)cc1,32 µg/mL
2,Cc1[nH]n(-c2ccc(Br)cc2)c(=O)c1C(=O)c1ccc(Cl)cc1,4 µg/mL
3,O=C(c1ccc(Cl)cc1)c1c(-c2ccccc2)[nH]n(-c2ccccc2)c1=O,32 µg/mL
4,O=C(c1ccc(Cl)cc1)c1c(C(F)(F)F)[nH]n(-c2ccc(Cl)cc2)c1=O,> 64 µg/mL
5,Cc1[nH]n(-c2ccc(C(C)C)cc2)c(=O)c1C(=O)c1ccc(Cl)cc1,16 µg/mL
6,CC(C)c1[nH]n(-c2ccccc2)c(=O)c1C(=O)c1ccc(Cl)cc1,64 µg/mL
7,Cc1ccc(-n2[nH]c(-c3ccccc3)c(C(=O)c3ccc(Cl)cc3)c2=O)cc1,32 µg/mL
8,Cc1[nH]n(-c2ccc(F)cc2)c(=O)c1C(=O)c1ccc(Cl)cc1,12.5 µg/mL
9,Cc1[nH]n(-c2ccc(Cl)cc2)c(=O)c1C(=O)c1ccc(Cl)cc1,6.25 µg/mL
10,O=C(c1ccc(Cl)cc1)c1c(C(F)(F)F)[nH]n(-c2ccccc2)c1=O,> 64 µg/mL
11,CC(C)c1ccc(-n2[nH]c(-c3ccccc3)c(C(=O)c3ccc(Cl)cc3)c2=O)cc1,32 µg/mL
12,O=C(c1ccc(Cl)cc1)c1c(-c2ccccc2)[nH]n(-c2ccc(Cl)cc2)c1=O,16 µg/mL
13,Cc1ccc(-n2nc(C)c(C(=O)c3ccc(Cl)cc3)c2O)cc1,16 µg/mL
14,Cc1c(C(=O)c2ccc(Cl)cc2)c(=O)n(-c2ccc(Cl)cc2)n1Cc1ccc(F)cc1,32 µg/mL
15,Cc1c(C(=O)c2ccc(Cl)cc2)c(=O)n(-c2ccc(Cl)cc2)n1Cc1ccccc1,16 µg/mL
16,Cc1c(C(=O)c2ccc(Cl)cc2)c(=O)n(-c2ccccc2)n1C,> 100 µg/mL
17,Cc1c(C(=O)c2ccc(Cl)cc2)c(=O)n(-c2ccccc2)n1Cc1ccc(F)cc1,32 µg/mL
18,Cc1c(C(=O)c2ccc(Cl)cc2)c(=O)n(-c2ccc(Cl)cc2)n1Cc1ccc([N+](=O)[O-])cc1,32 µg/mL
19,Cc1c(C(=O)c2ccc(Cl)cc2)c(=O)n(-c2ccccc2)n1Cc1ccc([N+](=O)[O-])cc1,> 32 µg/mL
20,Cc1nn(-c2ccccc2)c(O)c1C(=O)c1ccc(Cl)cc1,6.25 µg/mL
21,Cc1c(C(=O)c2ccc(Cl)cc2)c(=O)n(-c2ccccc2)n1Cc1ccccc1,> 64 µg/mL
